Measurements: ChEMBL document CHEMBL1148018, “Discovery and SAR development of thienopyridones: a class of small molecule AMPK activators” (Bioorg Med Chem Lett, 2007)
Activity calls are given as the source filed them. The rule behind the calls is not given here.

Tested on: not listed separately
Test: (§1) Activation of AMPK in rat liver assessed as SAMS peptide phosphorylation
Format: functional, tissue-based
Summary of the method: (§2)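 Kinase activity is read as phosphorylation of the SAMS peptide substrate. Substrate concentration is 20 in standard assays and 100 in additivity assays.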

EC50 [µM]	Compound
180	COc1cccc(-c2c(O)c3c(-c4ccccc4)csc3[nH]c2=O)c1
40	C=CCc1ccc(-c2csc3[nH]c(=O)c(C#N)c(O)c23)cc1
84	N#Cc1c(O)c2c(-c3ccc(F)cc3)csc2[nH]c1=O
10	N#Cc1c(O)c2c(-c3ccc(F)cc3)c(Br)sc2[nH]c1=O
8	COCOc1ccc(-c2csc3[nH]c(=O)c(C#N)c(O)c23)cc1
20	N#Cc1c(O)c2c(-c3ccc(O)cc3)csc2[nH]c1=O
20	N#Cc1c(O)c2c(-c3ccc4c(c3)OCO4)csc2[nH]c1=O
38	N#Cc1c(O)c2c(-c3cccc(O)c3)csc2[nH]c1=O
55	COC(=O)c1ccc(-c2csc3[nH]c(=O)c(C#N)c(O)c23)cc1
38	N#Cc1c(O)c2c(-c3ccccc3)csc2[nH]c1=O
88	O=c1[nH]c2scc(-c3ccccc3)c2c(O)c1Cl
183	O=c1[nH]c2scc(-c3ccccc3)c2c(O)c1-c1cccs1
3.7	N#Cc1c(O)c2c(-c3ccccc3)c(Cl)sc2[nH]c1=O
72	N#Cc1c(O)c2c(-c3ccc(Br)cc3)csc2[nH]c1=O
2	N#Cc1c(O)c2c(-c3ccc(O)cc3)c(Cl)sc2[nH]c1=O
175	COC(=O)c1c(O)c2c(-c3ccccc3)csc2[nH]c1=O
81	N#Cc1c(O)c2c(-c3ccc(Cl)cc3)csc2[nH]c1=O
5.8	N#Cc1c(O)c2c(-c3ccccc3)c(Br)sc2[nH]c1=O

Organism: Rattus norvegicus
Test: as §1
Format: functional, tissue-based
Summary of the method: as §2

Compound	Activity
N#Cc1c(O)c2c(-c3ccccc3)c([N+](=O)[O-])sc2[nH]c1=O	inactive
Cn1c(=O)c(C#N)c(N)c2c(-c3ccc(Br)cc3)csc21	inactive
COc1c(C#N)c(=O)[nH]c2scc(-c3ccccc3)c12	inactive
N#Cc1c(O)c2c(-c3ccccc3)c(-c3ccccc3O)sc2[nH]c1=O	inactive
CN(C)c1c(O)c2c(-c3ccccc3)csc2[nH]c1=O	inactive
Cn1c(=O)c(C#N)c(O)c2c(-c3ccc(Br)cc3)c(F)sc21	inactive
O=c1cc(O)c2c(-c3ccccc3)csc2[nH]1	inactive
O=c1[nH]c2scc(-c3ccccc3)c2c(O)c1-c1ccccc1	inactive
Cn1c(=O)c(C#N)c(O)c2c(-c3ccccc3)csc21	inactive
Cn1c(=O)c(C#N)c(O)c2c(-c3ccc(Cl)cc3)csc21	inactive
